Results as given in BindingDB's records for doi:10.1016/j.ejmech.2016.08.061 (South China University of Technology, 2017).

How the values were obtained:
Cholinesterase [1] = target: Cholinesterase (Homo sapiens, UniProt P06276); assay: Irreversible inhibition of human plasma BuChE assessed as second order carbamylation rate constant using S-butyrylthiocholine iodide as substrate preincubated up to 45 mins followed by substrate addition measured after 5 mins; conditions: read-out: kon (M-1-s-1)
Method in brief: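 Diluted human plasma BChE was preincubated for 1–45 min with inhibitor at 5×10^-9, 1×10^-8, 2.5×10^-8 and 5×10^-8 M. Residual Ellman activity with BTCh at pH 8 was normalised to a water control. kobs came from a one-phase exponential fit; k_I1 came from the slope of kobs versus concentration.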

Cholinesterase [2] = target: Cholinesterase (Equus caballus, UniProt P81908); assay: Irreversible inhibition of equine serum BuChE assessed as second order carbamylation rate constant using S-butyrylthiocholine iodide as substrate preincubated up to 45 mins followed by substrate addition measured after 5 mins; conditions: read-out: kon (M-1-s-1)
Method in brief: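 Equine BChE, pH 8, 37°C, was preincubated for 1, 2, 4, 8, 15, 30 and 45 min with inhibitor at 1×10^-7 to 5×10^-6 M (seven levels). Residual activity was read by Ellman with BTCh and normalised to a water control at each time. kobs came from a one-phase exponential decay fit; k_I1 came from the linear kobs versus concentration relation.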

Chain of Cholinesterase (Homo sapiens, UniProt P06276) (P06276 whole entry): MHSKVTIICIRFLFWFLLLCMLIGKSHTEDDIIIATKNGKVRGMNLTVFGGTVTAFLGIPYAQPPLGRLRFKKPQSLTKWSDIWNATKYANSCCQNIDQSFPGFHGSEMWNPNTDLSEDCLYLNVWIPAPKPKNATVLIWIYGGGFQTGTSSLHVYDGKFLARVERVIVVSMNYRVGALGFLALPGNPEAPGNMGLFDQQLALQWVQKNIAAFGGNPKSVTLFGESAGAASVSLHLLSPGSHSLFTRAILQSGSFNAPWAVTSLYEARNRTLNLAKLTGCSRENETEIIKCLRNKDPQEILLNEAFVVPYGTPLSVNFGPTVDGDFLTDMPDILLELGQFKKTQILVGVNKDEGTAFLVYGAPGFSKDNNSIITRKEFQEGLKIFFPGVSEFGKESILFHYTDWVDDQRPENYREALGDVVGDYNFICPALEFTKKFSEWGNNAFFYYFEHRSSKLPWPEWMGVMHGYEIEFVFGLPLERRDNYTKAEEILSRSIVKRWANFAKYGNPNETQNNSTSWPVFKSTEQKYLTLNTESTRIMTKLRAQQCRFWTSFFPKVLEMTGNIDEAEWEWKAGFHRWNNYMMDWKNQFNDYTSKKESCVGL
Chain of Cholinesterase (Equus caballus, UniProt P81908) (P81908 whole entry): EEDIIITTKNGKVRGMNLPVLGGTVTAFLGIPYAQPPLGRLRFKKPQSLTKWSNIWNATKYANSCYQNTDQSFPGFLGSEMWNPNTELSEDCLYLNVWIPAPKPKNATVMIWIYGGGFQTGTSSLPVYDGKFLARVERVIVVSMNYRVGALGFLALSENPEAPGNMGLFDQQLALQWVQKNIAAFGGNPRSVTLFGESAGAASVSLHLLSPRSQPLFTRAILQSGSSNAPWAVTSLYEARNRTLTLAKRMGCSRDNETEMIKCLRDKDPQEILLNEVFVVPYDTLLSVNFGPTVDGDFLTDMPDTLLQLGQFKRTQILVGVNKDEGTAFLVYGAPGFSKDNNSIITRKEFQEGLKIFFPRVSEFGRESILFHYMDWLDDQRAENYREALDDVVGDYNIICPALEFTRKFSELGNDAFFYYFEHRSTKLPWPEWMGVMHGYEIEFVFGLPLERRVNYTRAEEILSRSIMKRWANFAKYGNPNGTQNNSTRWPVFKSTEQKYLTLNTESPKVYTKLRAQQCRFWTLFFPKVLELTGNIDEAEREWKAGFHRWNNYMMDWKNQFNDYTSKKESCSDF

SMILES	kon (Cholinesterase [1])	kon (Cholinesterase [2])
CCC(C)(C)NCC(O)c1cc(OC(=O)N(C)C)cc(OC(=O)N(C)C)c1 (centres undefined)	100000 M⁻¹ s⁻¹	2370 M⁻¹ s⁻¹
CCN(C)C(=O)Oc1cc(OC(=O)N(C)CC)cc(C(O)CNC(C)(C)CC)c1 (centres undefined)	122000 M⁻¹ s⁻¹	2480 M⁻¹ s⁻¹
